Results reported in ChEMBL document CHEMBL4699461, “Enhanced Production and Anticancer Properties of Photoactivated Perylenequinones” (J Nat Prod, 2020).

Columns and labels:
SK-MEL-28 [1] = experiment: Cytotoxicity against human SK-MEL-28 cells assessed as reduction in cell viability preincubated for 16 hrs in dark condition subsequently incubated for 48 hrs by alamar blue assay; format: cell-based
Method in brief: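 SK-MEL-28 human melanoma cells, ~550,000–600,000 cells/mL, settled 3 h at 37 °C, 5% CO₂. Compounds were serially diluted in DPBS and tested over 1 nM to 300 μM. Plates were kept dark in the incubator for 16 h, then 48 h more. alamarBlue was then added for 15–16 h, and viability was read by fluorescence (ex 530, em 620 nm) to give EC₅₀.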

SK-MEL-28 [2] = experiment: Phototherapeutic index, ratio of EC50 for cytotoxicity against human SK-MEL-28 cells in dark condition to EC50 for phototoxicity against human SK-MEL-28 cells preincubated for 16 hrs followed by irradiated with 100 J/cm2 625 nanometer red light for 60 mins
Method in brief: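 PI for red light, calculated as dark EC₅₀ divided by red-light EC₅₀ in SK-MEL-28 cells. Viability was read 48 h later by alamarBlue fluorescence.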

SK-MEL-28 [3] = experiment: Phototoxicity against human SK-MEL-28 cells assessed as reduction in cell viability preincubated for 16 hrs followed by irradiated with 100 J/cm2 400 to 700 nanometer visible light for 48 mins and measured after 48 hrs by alamar blue assay; conditions: SK-MEL-28, light or radiation study
SK-MEL-28 [4] = experiment: Phototoxicity against human SK-MEL-28 cells assessed as reduction in cell viability preincubated for 16 hrs followed by irradiated with 100 J/cm2 625 nanometer red light for 60 mins and measured after 48 hrs by alamar blue assay; format: functional, cell-based; conditions: SK-MEL-28, light or radiation study
Method in brief: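 Cells (SK-MEL-28, ~550,000–600,000 cells/mL) were dosed with compound at 1 nM–300 μM in DPBS dilutions, with a 16 h drug-to-light interval at 37 °C. They were irradiated with a 625 nm LED array at 27.8 mW/cm² to 100 J/cm². After 48 h of incubation, alamarBlue was added for 15–16 h and fluorescence was read (ex 530, em 620 nm) to give EC₅₀.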

SK-MEL-28 [5] = experiment: Phototherapeutic index, ratio of EC50 for cytotoxicity against human SK-MEL-28 cells in dark condition to EC50 for phototoxicity against human SK-MEL-28 cells preincubated for 16 hrs followed by irradiated with 100 J/cm2 400 to 700 nanometer visible light for 48 mins

In the case of COc1c(O)c2c(=O)cc(OC)c3c4c(OC)cc(O)c5c(=O)c(OC)c6c(c(c1[C@H](C(C)=O)[C@](C)(O)C6)c23)c54, the EC50 (SK-MEL-28 [1]) is reported as 130000 nM, the “Ratio EC50” value (SK-MEL-28 [2]) is reported as 2196 and the EC50 (SK-MEL-28 [3]) is reported as 53.5 nM. For the same molecule, the EC50 (SK-MEL-28 [4]) was 59.2 nM and the “Ratio EC50” value (SK-MEL-28 [5]) was 2430.

For COC1=C2c3c4c5c(c(O)cc(OC)c5c5c(OC)cc(O)c(c35)C1=O)C(=O)[C@H](OC)[C@]41C[C@@](C)(O)[C@H]2[C@]1(C)O, the EC50 (SK-MEL-28 [1]) was 132000 nM, the “Ratio EC50” value (SK-MEL-28 [2]) was 219 and the EC50 (SK-MEL-28 [3]) was 172 nM. For the same molecule, the EC50 (SK-MEL-28 [4]) was 603 nM and the “Ratio EC50” value (SK-MEL-28 [5]) was 767.

In the case of COC1=C2c3c4c5c(c(O)cc(OC)c5c5c(OC)cc(O)c(c35)C1=O)C(=O)C[C@]41C[C@](C)(O)[C@H]2[C@]1(C)O, the EC50 (SK-MEL-28 [1]) is reported as 98700 nM, the “Ratio EC50” value (SK-MEL-28 [2]) is reported as 39 and the EC50 (SK-MEL-28 [3]) is reported as 176 nM. The EC50 (SK-MEL-28 [4]) was 2550 nM and the “Ratio EC50” value (SK-MEL-28 [5]) was 561.

COC1=C(C(C)=O)C2=C(C)Cc3c(OC)c(=O)c(O)c4cc(OC)c5c(OC)cc(O)c6c(c2c3c4c56)C1=O was tested, and the EC50 (SK-MEL-28 [1]) was 43700 nM, the “Ratio EC50” value (SK-MEL-28 [2]) was 2783 and the EC50 (SK-MEL-28 [3]) was 14.7 nM. For the same molecule, the EC50 (SK-MEL-28 [4]) was 15.7 nM and the “Ratio EC50” value (SK-MEL-28 [5]) was 2973.

In the case of COC1=C2c3c4c5c(c(O)cc(OC)c5c5c(OC)cc(O)c(c35)C1=O)C(=O)[C@H](OC)[C@]41C[C@](C)(O)[C@H]2[C@]1(C)O, the EC50 (SK-MEL-28 [1]) is reported as > 300000 nM, the “Ratio EC50” value (SK-MEL-28 [2]) is reported as >234 and the EC50 (SK-MEL-28 [3]) is reported as 135 nM. The EC50 (SK-MEL-28 [4]) was 1280 nM and the “Ratio EC50” value (SK-MEL-28 [5]) was >2222.

In the case of COc1c(O)c2c(=O)cc(OC)c3c4c(OC)cc(=O)c5c(O)c(OC)c6c(c(c1C[C@@](C)(O)[C@@H]6C(C)=O)c23)c54, the EC50 (SK-MEL-28 [1]) is reported as 39300 nM, the “Ratio EC50” value (SK-MEL-28 [2]) is reported as 2569 and the EC50 (SK-MEL-28 [3]) is reported as 10.3 nM. The EC50 (SK-MEL-28 [4]) was 15.3 nM and the “Ratio EC50” value (SK-MEL-28 [5]) was 3816.
